Compound activity deposited in PubChem by The Scripps Research Institute Molecular Screening Center.
GPR7 antagonist = blocks human GPR7 receptor signaling. P48145. GPR7-expressing cells, fluorescence antagonist assay. AID 1861. inhibition, % at 4.4 µM. actives 1.1% (n = 290,000); in the data active = inhibition above about 16%, passing the limit was not always enough;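 note: cells stimulated with the agonist NPW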
OX1R antag-1 = antagonists of human orexin 1 receptor; CHO/OX1R cells, Fluo-8 calcium fluorescence, orexin A; inhibition, % at 5 µM; actives 0.43% (n = 330,000); AID 434989;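 active = inhibition above its plate's threshold, mean inhibition of all tested compounds on the plate plus 3 SD, cut at about 37% in these data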
Target sequence (O43613 whole entry, looked up): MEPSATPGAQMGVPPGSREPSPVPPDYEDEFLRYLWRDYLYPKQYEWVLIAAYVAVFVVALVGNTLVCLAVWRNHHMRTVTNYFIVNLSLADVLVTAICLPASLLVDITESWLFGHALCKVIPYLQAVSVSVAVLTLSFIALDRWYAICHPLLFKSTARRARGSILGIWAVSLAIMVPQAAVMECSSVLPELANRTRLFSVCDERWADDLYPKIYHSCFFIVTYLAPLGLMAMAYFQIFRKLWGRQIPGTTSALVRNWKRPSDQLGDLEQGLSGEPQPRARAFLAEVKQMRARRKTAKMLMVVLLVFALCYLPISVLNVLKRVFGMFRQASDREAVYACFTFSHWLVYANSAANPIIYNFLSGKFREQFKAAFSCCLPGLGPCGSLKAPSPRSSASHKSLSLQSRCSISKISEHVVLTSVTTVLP
CHO parental Ca = counter-screen: ATP calcium response change in parental CHO cells; AID 463079; parental CHO-K1, ATP-induced calcium, Fluo-8 fluorescence; inhibition, % at 5.6 µM; actives 0.63% (n = 330,000);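 active = inhibition above that plate's mean sample inhibition plus 3 SD, cut at about 26% in these data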
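Assay system: parental CHO cells; Read-out basis: percent inhibition of ATP-evoked calcium rise, normalized to controls; Benchmarks: ATP and no-ATP DMSO wells; Compound dosing: single nominal dose of 5.6 µM per compound; Signal: Fluo-8 calcium dye fluorescence; Also added: ATP as calcium-mobilizing challenge; Repeats: singlicate.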
OX1R antag-2 = blocks the human orexin 1 receptor; OX1R-expressing cells, FRET antagonist read-out; inhibition, % at 6.6 µM; actives 1.8% (n = 330,000); in the data active = inhibition mostly above about 38%, no sharp cut-off; inactive = mostly below about 40%
TAAR1 agonist = human TAAR1 agonism. CHO RD-HGA16 TAAR1, Fluo-8 calcium fluorescence; vehicle wells 0%, saturating PEA agonist 100%. activation, % at 3 µM. actives 0.99% (n = 360,000). AID 624467;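 active = activation above the mean activation of all test compounds in the run plus 3 SD, cut at about 38% in these data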
Target sequence (Q96RJ0 whole entry, looked up): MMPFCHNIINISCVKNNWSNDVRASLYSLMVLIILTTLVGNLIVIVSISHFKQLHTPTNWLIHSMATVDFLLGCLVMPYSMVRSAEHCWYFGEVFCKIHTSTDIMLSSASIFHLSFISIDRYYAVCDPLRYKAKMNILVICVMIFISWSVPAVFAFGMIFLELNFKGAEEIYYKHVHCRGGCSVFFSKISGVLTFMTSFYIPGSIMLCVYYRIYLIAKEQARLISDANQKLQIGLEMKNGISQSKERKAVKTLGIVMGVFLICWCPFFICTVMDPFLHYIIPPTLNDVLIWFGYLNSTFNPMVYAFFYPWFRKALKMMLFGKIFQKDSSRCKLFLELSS
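Assay system – CHO-derived RD-HGA16 cells with stable Gα16 and human TAAR1 · Compound dosing – one-point dosing at 3 µM (nominal) · Incubation – 17-24 h seeding, 75 min 37 °C dye, 30 min RT · Measured by – kinetic Fluo-8 calcium fluorescence · Control set – DMSO vehicle as 0%, PEA at EC100 as 100% · Repeats – single well for each compound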
TAAR1 antagonist = antagonists of human TAAR1 | actives 1.5% (n = 360,000) | Q96RJ0 | AID 624466 | inhibition, % at 3 µM | CHO RD-HGA16 TAAR1, Fluo-8 calcium fluorescence, antagonist;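 active = inhibition above a per-plate cutoff, the mean inhibition of test compounds on that plate plus 3 SD, cut at about 49% in these data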
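Test system – hTAAR1-expressing CHO RD-HGA16 cells, Gα16-coupled · Reagent – β-PEA at EC80 concentration, post-compound challenge · Compound dosing – 3 µM, single point · Timing – 140 s kinetic read after compound, 140 s after agonist · Detection – Fluo-8 intracellular calcium dye fluorescence, real-time kinetic reads · Control set – DMSO and EC80 PEA controls · Repeats – n of 1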
nonsel antag count = nonselective antagonism, TAAR1 counter-screen; shares compounds with TAAR1 antagonist; counterscreen cell line, calcium fluorescence, antagonist mode; inhibition, % at 3 µM; actives 77% (n = 2,400); AID 651780; in the data active = inhibition above about 22%;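 note: CHO-Ga16 host cells stimulated with ATP at an EC80 level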
TAAR1 antag conf = human TAAR1 antagonism, confirmed. TAAR1-expressing cells, fluorescence antagonist read-out. shares compounds with TAAR1 antagonist. AID 651785. actives 40% (n = 2,400). inhibition, % at 3 µM; in the data active = inhibition above about 49%;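 note: CHO-Ga16 host cells challenged with agonist PEA near its EC80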
Ga16 nonsel ag = nonselective Ga16 agonism, counter-screen; activation, % at 3 µM; AID 651953; actives 18% (n = 2,400); Ga16-expressing cells, calcium fluorescence, agonist counterscreen; shares compounds with TAAR1 antagonist; in the data active = activation above about 12%
TAAR1 ag count = activates human TAAR1 in antagonist counter-screen. shares compounds with TAAR1 antagonist. hTAAR1 cell line, fluorescence activation, agonist mode. activation, % at 3 µM. actives 2% (n = 2,400). AID 651955; in the data active = activation above about 37%;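 note: CHO cells stably expressing TAAR1 with calcium dye readout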
Hits are given with their value; i = inactive; nt = not tested or not shown. Hits are enriched below; roughly 4.6% of the tested compounds scored in any of these assays.

SMILES	GPR7 antagonist	OX1R antag-1	CHO parental Ca	OX1R antag-2	TAAR1 agonist	TAAR1 antagonist	nonsel antag count	TAAR1 antag conf	Ga16 nonsel ag	TAAR1 ag count
Cc1nc(N2CCN(c3ccccn3)CC2)c2c(C)c(C(=O)N3CCN(c4ccc(F)cc4)CC3)sc2n1	i	i	i	i	i	i	nt	nt	nt	nt
CCCCOc1ccc(Cc2n[nH]c(=S)n2N)cc1	i	i	i	i	i	i	nt	nt	nt	nt
CC(=O)Nc1ccc(C(=O)COC(=O)c2ccco2)c(F)c1	nt	i	i	i	i	i	nt	nt	nt	nt
Cc1ccc(S(=O)(=O)NC2CCCc3ccccc32)cc1C (stereo not given)	i	i	i	i	i	50	i	i	i	i
COc1cccc(NC(=O)CN(C)C(=O)c2cc(-c3ccco3)nc3ccccc23)c1	nt	i	i	i	i	i	nt	nt	nt	nt
NC(=O)CC[C@@H]1NC(=O)[C@@H]2CCCN2C(=O)c2cc([N+](=O)[O-])cc(I)c2NCCCC[C@@H](C(=O)NC(CC(=O)O)C(N)=O)NC1=O (stereo not given in full)	i	i	i	i	nt	nt	nt	nt	nt	nt
O=C1c2cccc3c2C2(O)c4c1cccc4C(=O)c1cccc(c12)C3=O	nt	nt	nt	nt	i	71.0	32.8	50.9	i	i
Cc1nn(-c2ccccc2)c(C)c1NC(=O)COC(=O)c1ccc(O)cc1O	i	nt	nt	nt	i	76	29	55	i	i
CCc1nnc(NC(=O)C2Cc3ccccc3CN2S(=O)(=O)CC)s1 (stereo not given)	i	i	i	i	i	i	nt	nt	nt	nt
CCOc1ncccc1C(=O)OCC(=O)Nc1ccc2c(c1)OCCO2	nt	i	i	i	i	i	nt	nt	nt	nt
COc1cccc(-c2nn(-c3ccc(C)cc3)cc2C(=O)N(C)CC(=O)Nc2cccc(F)c2)c1	nt	i	i	i	i	61	29	i	i	i
COc1ccc(NC(=O)N(C)[C@H]2C[C@H]3c4[nH]c5c(-c6ccccc6)cccc5c4CCN3C(=O)[C@H]2[C@H](C)O)cc1	nt	nt	nt	nt	i	69	41	53	i	i
Cc1nnc(SCC(=O)N2CCN(c3ccccc3F)CC2)n1C1CC1	nt	nt	nt	nt	i	i	nt	nt	nt	nt
COC(=O)c1c(-c2ccc(OC)cc2)oc2ccc(-c3cc(OC)c(OC)c(OC)c3)cc12	nt	i	i	i	i	58	i	i	i	i
COc1ccc(CCNC(=O)C(=O)NCC2CCCN2S(=O)(=O)c2cc(C)ccc2C)cc1 (stereo not given)	nt	i	i	i	i	73	28	53	i	i
COC(=O)c1ccc(COc2ccc(/C=C(\C#N)c3nc4ccccc4[nH]3)cc2OC)o1	i	i	i	i	i	61	32	i	i	i
COC(=O)c1ccc(C)c(NC(=O)CSc2nnc3ccccn23)c1	nt	i	i	i	i	87	i	i	i	i
CN(Cc1ccc(F)cc1)C(=O)C(Cc1ccccc1)NC(=O)c1ccccc1 (stereo not given)	nt	i	i	i	i	67	27	55	i	i
Cc1ccc(S(=O)(=O)N(C)c2ccc(OC(=O)CN3C(=O)NC4(CCCC4)C3=O)cc2)cc1C	nt	i	i	i	i	82	40	51	12	i
CCCCNC(=O)c1[nH]c(C)c(C(C)=O)c1C	i	i	i	i	i	i	nt	nt	nt	nt
O=S(=O)(c1ccccc1)N1CCN(c2nc(-c3cccnc3)nc3ccccc23)CC1	nt	nt	nt	nt	i	68.9	26.3	i	i	i
O=C(C1=NN(c2ccccc2)C(=O)CC1)N1CCc2ccccc2C1	i	i	i	i	i	i	nt	nt	nt	nt
Cc1oc(C(N)=O)nc1-c1ccccc1	i	i	i	i	i	i	nt	nt	nt	nt
COc1ccc(CCNC(=O)C(=O)NCC2OCCCN2S(=O)(=O)c2cc(C)ccc2C)cc1 (stereo not given)	i	i	i	i	i	i	nt	nt	nt	nt
CCOc1ccc(CCn2c(-c3ccco3)nc3ccccc3c2=O)cc1OCC	i	i	i	i	i	58	31	i	i	i
SMILES	GPR7 antagonist	OX1R antag-1	CHO parental Ca	OX1R antag-2	TAAR1 agonist	TAAR1 antagonist	nonsel antag count	TAAR1 antag conf	Ga16 nonsel ag	TAAR1 ag count
Cc1nccc(-c2cccc(N/N=C(\C#N)C(=O)c3ccccc3)c2)n1	i	i	i	i	i	i	nt	nt	nt	nt
CCC(C)Nc1nc(-c2cccc(OC)c2O)nc2ccccc12 (stereo not given)	i	i	i	i	i	57	i	i	i	i
Cc1nc2scc(-c3ccccc3)c2c(=O)n1N=C1C=CC(=O)C=C1	i	nt	nt	nt	i	62	56	54	i	i
COc1ccc2cc(C3=CCCCC3)ncc2c1	nt	i	i	i	i	i	nt	nt	nt	nt
CC(=O)Nc1ccc(NC(=O)c2nc(S(=O)(=O)Cc3ccccc3)ncc2Cl)cc1	i	i	i	i	i	i	nt	nt	nt	nt
O=C(Cc1c(F)cccc1Cl)OCN1C(=O)c2ccccc2C1=O	i	i	i	i	i	i	nt	nt	nt	nt
CN1OC[C@@H]2CN(C(=O)CCc3ccccc3)[C@H](c3cccc(-c4ccccc4)c3)C[C@@H]21	nt	nt	nt	nt	i	i	nt	nt	nt	nt
Cc1cccc(NS(=O)(=O)c2ccc(C(=O)N3CCN(c4ccccc4O)CC3)cc2)c1C	i	i	i	i	i	83	38	i	13	i
O=C(CNCC1CCCO1)NCc1ccco1 (stereo not given)	i	i	i	i	i	i	nt	nt	nt	nt
Cc1nn(C)cc1CN(C)C(=O)c1cc(-c2ccccc2)nc2ccc(Br)cc12	i	i	i	i	i	65	37	54	i	i
Cc1ccc(/C=C2\SC(N3CCCCC3)=NC2=O)cc1	i	i	i	i	i	i	nt	nt	nt	nt
COc1cccc(-c2c(C(=O)N/N=C/C3CC=CCC3)nnn2-c2nonc2N)c1 (stereo not given)	i	i	i	i	i	i	nt	nt	nt	nt
CC(/C=C1\SC(=O)N(CCCC(=O)O)C1=O)=C\c1ccccc1	i	i	i	i	i	i	nt	nt	nt	nt
Cc1cccn2cc(-c3ccc4c(c3)NC(=O)CO4)nc12	i	i	i	i	i	i	nt	nt	nt	nt
COc1cccc(Nc2nc(-c3sc(NC(=O)c4ccco4)nc3C)cs2)c1	i	i	i	i	i	52.4	21.6	i	i	i
COc1cccc(N2CCN(C(=O)C3CCCN(c4ncnc5c4nc4n5CCCCC4)C3)CC2)c1 (stereo not given)	i	i	i	i	i	54.6	34.3	48.6	12.3	i
Cc1ccc(N(C(=O)CNC(=O)c2ccco2)C(C(=O)NC2CCCCC2)c2cccnc2)cc1 (stereo not given)	i	i	i	i	i	i	nt	nt	nt	nt
